Assay [1] is filed under the species Mus musculus. Description: Adjuvant activity in immunized C57BL/6 mouse assessed as increase in antigen specific IFNgamma production in spelnocytes at 0.3 umol treated with ovalbumin for 7 days followed by stimulation with OVA for 7 days and restimulation with OVA measured 24 to 48 hrs post OVA challenge. The class given is functional, cell-based. The gist of the method:
(§1)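 C57BL/6 mice (8–12 wk) given s.c. oil-in-water emulsion (mineral oil/Tween-80/PBS 9:1:90) holding OVA 200 μg ± adjuvant 0.3 μmol; controls were OVA alone or no OVA. Footpad challenge with OVA 100 μg on day 7, spleens taken day 14. Splenocytes restimulated with OVA 10, 30 or 100 μg/mL. Cell number read at 450 nm after 3 h with a count reagent; IFN-γ and IL-17 measured by ELISA.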

The species entered for assay [2] is Mus musculus. As to the kind of experiment: Adjuvant activity in immunized C57BL/6 mouse assessed as increase in IL-17 production in spelnocytes at 0.3 umol treated with ovalbumin for 7 days followed by stimulation with OVA for 7 days and restimulation with OVA measured 24 to 48 hrs post OVA challenge. The class given is functional, cell-based. A digest of the protocol:
as §1

Assay [3] concerns the target T1, C-type lectin domain family 4 member E (Mus musculus) (UniProt Q9R0Q8).
T1 sequence (whole entry): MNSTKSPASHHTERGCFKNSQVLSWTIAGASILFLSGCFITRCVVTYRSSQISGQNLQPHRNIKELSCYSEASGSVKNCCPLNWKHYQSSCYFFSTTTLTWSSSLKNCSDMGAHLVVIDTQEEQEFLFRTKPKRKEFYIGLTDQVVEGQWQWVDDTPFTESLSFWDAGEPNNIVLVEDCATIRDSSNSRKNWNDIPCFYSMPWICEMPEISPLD
Description: Agonist activity at mincle in wild type C57BL/6 mouse GM-CSF derived BMDM assessed as increase in IL-1beta release at 0.1 to 1 nmol after 24 hrs by sandwich ELISA. A digest of the protocol:
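Wild-type or Mincle−/− C57BL/6 bone marrow was cultured 8 days with GM-CSF 50 ng/mL in complete RPMI. Macrophages were detached with Acutase and seeded on ligand-coated plates (0.1 or 1 nmol/well); LPS 100 ng/mL was used as comparator. Supernatant was taken at 24 h and TNF, IL-6, IL-1β and MIP-2 measured by sandwich ELISA. Representative of three experiments in triplicate (±SD).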
A general note: An ELISA detects its analyte on a solid surface through an enzyme-linked reagent.

In assay [4] the target is T1, C-type lectin domain family 4 member E (Mus musculus). As to the kind of experiment: Binding affinity to recombinant mouse mincle extracellular domain fused with human IgG Fc expressed in HEK293T cells at 0.1 nmol by ELISA. The class given is cell-based. As to conditions: HEK-293T.
Assay [5] deals with T2, C-type lectin domain family 4 member E (Homo sapiens) (UniProt Q9ULY5).
T2 sequence (whole entry): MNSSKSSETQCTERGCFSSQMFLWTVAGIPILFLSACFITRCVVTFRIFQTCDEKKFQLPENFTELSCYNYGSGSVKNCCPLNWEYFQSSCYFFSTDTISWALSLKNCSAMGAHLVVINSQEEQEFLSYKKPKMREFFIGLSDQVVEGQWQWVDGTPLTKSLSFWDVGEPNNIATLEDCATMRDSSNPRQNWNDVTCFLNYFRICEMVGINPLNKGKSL
As to the kind of experiment: Binding affinity to recombinant human mincle extracellular domain fused with human IgG Fc expressed in HEK293T cells at 0.1 nmol by ELISA. The assay is classed as cell-based. To be noted: HEK-293T.

The subject of assay [6] is T3, C-type lectin domain family 4 member E (Homo sapiens), Q9ULY5 [R183A].
T3 sequence (whole entry): T2 sequence (whole entry) with R183A
As to the kind of experiment: Agonist activity at human mincle R183A mutant expressed in NFAT-GFP reporter cells up to 3000 pmol after 18 hrs by flow cytometric analysis. The class given is cell-based. A digest of the protocol: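 The hMincle R183A mutant, made by site-directed mutagenesis, was retrovirally introduced into 2B4 NFAT-GFP cells expressing FcRγ only. Cells were stimulated on plates coated with increasing ligand amounts for 18 h, and NFAT-GFP was read by flow cytometry. Mean of two independent experiments in duplicate (±SEM).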
For orientation: Flow cytometry measures light scatter and fluorescence of single cells or particles in a stream.

In the next assay the test system is Th1. As to the kind of experiment: Immunostimulatory activity in OT-2 TCR transgenic mouse CD4+ Th1 cells co-cultured with C57BL/6 mouse BMDM assessed as increase in IFNgamma release at 0.1 nmol after 48 hrs by ELISA. The class given is functional, cell-based. The gist of the method:
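OT-II CD4+ T cells (1×10^5) were cocultured with GM-CSF bone-marrow cells (1×10^4) on wells coated with glycolipid 0.1 nmol/well or isopropanol only, with OVA323–339 peptide at 0, 0.1 or 1 μM. Supernatant was collected after 48 h and IFN-γ and IL-17 measured by ELISA. Representative of two experiments in triplicate (±SD).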

Assay [7] is filed under the species Mus musculus. Description: Adjuvant activity in immunized C57BL/6 mouse assessed as increase in splenocyte number at 0.3 umol treated with ovalbumin for 7 days followed by stimulation with OVA for 7 days and restimulation with OVA measured 24 to 48 hrs post OVA challenge. The assay is classed as functional. A digest of the protocol:
as §1

Residue numbers refer to the chain shown, from its start. The source made the active and inactive calls. The rule behind the calls is not given here.

For the compound `CCCCCCCCCCCCCCCCCCOc1ccc(C(=O)OC[C@H]2O[C@H](O[C@H]3O[C@H](COC(=O)c4ccc(OCCCCCCCCCCCCCCCCCC)cc4O)[C@@H](O)[C@H](O)[C@H]3O)[C@H](O)[C@@H](O)[C@@H]2O)c(O)c1`, the outcome (in the assay listed under Mus musculus [1]; in assay [3]; in assay [4]; in assay [5]; in the assay filed under Mus musculus [7]) was Active. The outcome (in the assay filed under Mus musculus [2]; in assay [6]; with Th1) was inactive.

For the origin of these results see ChEMBL document CHEMBL4033780, “Lipidated Brartemicin Analogues Are Potent Th1-Stimulating Vaccine Adjuvants” (J Med Chem, 2018).
